Results reported in ChEMBL document CHEMBL4024783, “Alkylated Piperazines and Piperazine-Azole Hybrids as Antifungal Agents” (J Med Chem, 2018).
Converted amounts (≈) assume the structure as drawn. The source made the active and inactive calls. The rule behind the calls is not given here.

How the values were obtained:
Candida albicans [1] = test: Antifungal activity against Candida albicans ATCC 10231 at […] ug/mL incubated for 1 hr by propidium iodide staining-based fluorescence microscopic method; type: functional
Pichia kudriavzevii = test: Antifungal activity against Candida krusei ATCC 6258 after 48 hrs by broth dilution method; type: functional; settings: Pichia kudriavzevii, ATCC 6258, 48 h
In short: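 Yeasts tested per CLSI M27-A3 with minor changes. An overnight YPD culture (35 °C, 200 rpm) was adjusted to OD600 0.12 and diluted in MOPS-buffered RPMI 1640 (pH 7.0) to a final 1–2 × 10^3 CFU/mL. Compounds 0.015–31.3 µg/mL, DMSO <1.25%.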

Aspergillus nidulans [2] = test: Ratio of MIC in presence of 10% FBS to MIC in absence of 10% FBS for Aspergillus nidulans ATCC 38163; type: functional
In short: (§1)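 MIC broth dilution run in parallel in RPMI 1640 with or without 10% fetal bovine serum against C. albicans ATCC 10231, C. parapsilosis ATCC 22019 and A. nidulans ATCC 38163.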

Candida parapsilosis [3] = test: Ratio of MIC in presence of 10% FBS to MIC in absence of 10% FBS for Candida parapsilosis ATCC 22019; type: functional; in short: as §1
Candida albicans [4] = test: Antifungal activity against itraconazole and fluconazole susceptible Candida albicans ATCC MYA-2876 after 48 hrs by broth dilution method; type: functional; settings: Candida albicans, ATCC MYA-2876, 48 h
Aspergillus nidulans [5] = test: Antifungal activity against Aspergillus nidulans ATCC 38163 after 48 hrs by broth dilution method; type: functional; settings: Aspergillus nidulans, ATCC 38163, 48 h
In short: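 A. nidulans run per CLSI M38-A2. PDA spores were filtered through glass wool and counted by hemocytometer. Test range 0.03–31.3 µg/mL in MOPS-buffered RPMI 1640 (pH 7.0), final 5 × 10^5 CFU/mL.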

Candida albicans [6] = test: Antifungal activity against itraconazole and fluconazole resistant Candida albicans ATCC MYA-1003 after 48 hrs by broth dilution method; type: functional; settings: Candida albicans, ATCC MYA-1003, 48 h
In short: (§2)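 CLSI M27-A3 broth microdilution with minor modifications. Overnight YPD culture grown at 35 °C, 200 rpm, adjusted to OD600 0.12, diluted in RPMI 1640 buffered to pH 7.0 with 0.165 M MOPS to a final 1–2 × 10^3 CFU/mL. Test compounds at 0.015–31.3 µg/mL, 48 h at 35 °C, DMSO <1.25%. […] Triplicate.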

[7] = Solubility of the compound in DMSO; type: physicochemical
A549 = test: Cytotoxicity against human A549 cells up to 31 ug/ml after 24 hrs by resazurin-based fluorescence assay; type: cell-based; settings: a549, 24 h
In short: (§3)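 Cells grown in DMEM with 10% FBS at 37 °C, 5% CO2, and seeded at 10000 (HEK-293) or 3000 (BEAS-2B, A549) per well. After 16 h, exposed 24 h to 0.13–31 µg/mL final in medium with 0.1–0.4% DMSO. Resazurin added for 6–10 h; fluorescence read at 560/590 nm and survival normalized to DMSO control after background subtraction. Triton X-100 12.5% v/v positive control; duplicate.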

Candida albicans [8] = test: Antifungal activity against itraconazole and fluconazole susceptible Candida albicans ATCC MYA-2310 after 48 hrs by broth dilution method; type: functional; settings: Candida albicans, ATCC MYA-2310, 48 h
BEAS-2B = test: Cytotoxicity against human BEAS2B cells up to 31 ug/ml after 24 hrs by resazurin-based fluorescence assay; type: cell-based; in short: as §3
Aspergillus nidulans [9] = test: Antifungal activity against Aspergillus nidulans ATCC 38163 after 48 hrs in the presence of 10% FBS by broth dilution method; type: functional; settings: ATCC 38163, 48 h
Candida albicans [10] = test: Antifungal activity against itraconazole and fluconazole resistant Candida albicans ATCC 90819 after 48 hrs by broth dilution method; type: functional; settings: Candida albicans, ATCC 90819, 48 h; in short: as §2
HEK293 = test: Cytotoxicity against HEK293 cells up to 31 ug/ml after 24 hrs by resazurin-based fluorescence assay; type: cell-based; settings: human, hek293, 24 h; in short: as §3
Candida albicans [11] = test: Antifungal activity against Candida albicans ATCC 10231 after 48 hrs in the presence of 10% FBS by broth dilution method; type: functional; settings: ATCC 10231, 48 h
Candida albicans [12] = test: Ratio of MIC in presence of 10% FBS to MIC in absence of 10% FBS for Candida albicans ATCC 10231; type: functional; in short: as §1
Candida parapsilosis [13] = test: Antifungal activity against Candida parapsilosis ATCC 22019 after 48 hrs in the presence of 10% FBS by broth dilution method; type: functional; settings: Lodderomyces parapsilosis, ATCC 22019, 48 h
Aspergillus terreus = test: Antifungal activity against Aspergillus terreus ATCC MYA-3633 after 48 hrs by broth dilution method; type: functional; settings: Aspergillus terreus, ATCC MYA-3633, 48 h
In short: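 Molds tested per CLSI M38-A2. Spores were harvested from sporulating PDA cultures by filtering through glass wool and counted on a hemocytometer. Serial dilutions (0.03–31.3 µg/mL) were made in RPMI 1640 buffered to pH 7.0 with 0.165 M MOPS, final inoculum 5 × 10^5 CFU/mL.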

[14] = Aqueous solubility of the compound; type: physicochemical; settings: buffer
Aspergillus flavus = test: Antifungal activity against Aspergillus flavus ATCC MYA-3631 after 48 hrs by broth dilution method; type: functional; settings: ATCC MYA-3631, 48 h
Candida albicans [15] = test: Antifungal activity against Candida albicans ATCC 64124 after 48 hrs by broth dilution method; type: functional; settings: Candida albicans, ATCC 64124, 48 h; in short: as §2
Candida albicans [16] = test: Antifungal activity against itraconazole and fluconazole resistant Candida albicans ATCC MYA-1237 after 48 hrs by broth dilution method; type: functional; settings: Candida albicans, ATCC MYA-1237, 48 h; in short: as §2
Candida albicans [17] = test: Antibiofilm activity against voriconazole resistant Candida albicans ATCC 64124 sessile cells incubated for 24 hrs by XTT reduction assay; type: functional; settings: ATCC 64124, 24 h
In short: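 Strain B grown overnight in YPD broth at 35 °C, diluted to OD600 0.1 (~10^6 CFU/mL), then grown statically for 24 h at 37 °C to form biofilm. Washed with PBS, then drug in RPMI 1640 at 0.12–62.5 µg/mL for 24 h at 37 °C. Read-out: XTT 0.5 mg/mL with menadione 1 µM, 2 h, A490. SMIC50/SMIC80 are 50%/80% decreases versus drug-free biofilm. Duplicate.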

Nakaseomyces glabratus = test: Antifungal activity against Candida glabrata ATCC 2001 after 48 hrs by broth dilution method; type: functional, CBS 138; settings: Nakaseomyces glabratus, CBS 138, 48 h
Candida albicans [18] = test: Ratio of MIC80 for voriconazole resistant Candida albicans ATCC 64124 sessile cells to MIC for voriconazole resistant Candida albicans ATCC 64124; type: functional
Candida albicans [19] = test: Antifungal activity against Candida albicans ATCC 10231 after 48 hrs by broth dilution method; type: functional; settings: ATCC 10231, 48 h
Candida parapsilosis [20] = test: Antifungal activity against Candida parapsilosis ATCC 22019 after 48 hrs by broth dilution method; type: functional; settings: Lodderomyces parapsilosis, ATCC 22019, 48 h

Row | Structure (SMILES) | MIC (Pichia kudriavzevii) [µM] | MIC (Aspergillus nidulans [5]) [µM] | solubility [7] | MIC (Aspergillus nidulans [9]) [µg/mL] | MIC (Candida albicans [10]) [µM] | MIC (Candida albicans [11]) [µg/mL] | MIC (Candida parapsilosis [13]) [µg/mL] | MIC (Aspergillus terreus) [µM] | solubility [14] | MIC (Aspergillus flavus) [µM] | MIC50 (Candida albicans [17]) [µg/mL] | MIC80 (Candida albicans [17]) [µg/mL] | MIC (Nakaseomyces glabratus) [µM] | Ratio (Candida albicans [18]) | MIC (Candida albicans [19]) [µM] | MIC (Candida parapsilosis [20]) [µM] | further results
1 | CCCCCCCCCCCCCCOC[C@H]1O[C@H](O[C@@H]2[C@@H](O)[C@H](O[C@H]3O[C@H](CN)[C@@H](O)[C@H](O)[C@H]3N)[C@@H](N)C[C@H]2N)[C@H](O)[C@@H](N)[C@@H]1O |  |  |  |  |  |  |  |  |  |  |  |  |  |  |  |  | Activity (Candida albicans [1]): Active
2 | CCCCCCCCCCCCCCN1CCNCC1 | 3.5 (≈ 0.989 µg/mL) | 3.5 (≈ 0.989 µg/mL) | Soluble | 7.8 | 6.9 (≈ 1.95 µg/mL) | 7.8 | 7.8 | 3.5 (≈ 0.989 µg/mL) | Soluble | 3.5 (≈ 0.989 µg/mL) | 15.6 (≈ 55.2 µM) | 62.5 (≈ 221 µM) | 3.5 (≈ 0.989 µg/mL) | 16 - 64 | 3.5 (≈ 0.989 µg/mL) | 3.5 (≈ 0.989 µg/mL) | Ratio (Aspergillus nidulans [2]): 2 - 8; Ratio (Candida parapsilosis [3]): 2 - 8; MIC (Candida albicans [4]): 3.5 µM (≈ 0.989 µg/mL); MIC (Candida albicans [6]): 6.9 µM (≈ 1.95 µg/mL); Activity (A549): Toxic; MIC (Candida albicans [8]): 3.5 µM (≈ 0.989 µg/mL); Activity (BEAS-2B): Toxic; Activity (HEK293): Toxic; Ratio (Candida albicans [12]): 2 - 8; MIC (Candida albicans [15]): 3.5 µM (≈ 0.989 µg/mL); MIC (Candida albicans [16]): 6.9 µM (≈ 1.95 µg/mL)
3 | CCCCCCCCCCN1CCN(CC(O)(Cn2cncn2)c2ccc(Cl)cc2Cl)CC1 (centres undefined) | 3.9 (≈ 1.94 µg/mL) | 7.9 (≈ 3.92 µg/mL) | Soluble | 3.9 | 7.9 (≈ 3.92 µg/mL) | 1.95 | 0.24 | 7.9 (≈ 3.92 µg/mL) | Soluble | 7.9 (≈ 3.92 µg/mL) | 15.6 (≈ 31.4 µM) | 31.3 (≈ 63 µM) | 2 (≈ 0.993 µg/mL) | 1 - 2 | 3.9 (≈ 1.94 µg/mL) | 0.48 (≈ 0.238 µg/mL) | 
